In ChEMBL document CHEMBL4428107 (Bioorg Med Chem, 2016):
Several values for one entry are separate records, joined by “and”; a condition that tells them apart may be missing. Equal values may be shown once. Activity calls are given as the source filed them. The rule behind the calls is not given here.

How the values were obtained:
Histone deacetylase 2 [1] = target: T1, Histone deacetylase 2 (Homo sapiens, UniProt Q92769); assay: Inhibition of full length recombinant human HDAC2 expressed in baculovirus expression system using fluorogenic peptide RHKK(Ac) as substrate by fluorescence assay
HCT-116 = assay: Antiproliferative activity against human HCT116 cells assessed as reduction in cell viability after 72 hrs by MTS-PMS assay; format: functional
Outline: (§1)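 MTS-PMS viability test. Cells were seeded at 3,000/well and left 24 h at 37 °C, 5% CO2, then exposed to compound for 72 h. Screening was at 50 μM for HCT116 and MCF-7 and […], with final DMSO ≤1%. MTS:PMS was mixed 20:1, added for 3 h, and absorbance read at 490 nm. At least two independent runs were done, each in triplicate.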

MCF7 = assay: Antiproliferative activity against human MCF7 cells assessed as reduction in cell viability after 72 hrs by MTS-PMS assay; conditions: MCF7, 72 h
MDA-MB-231 = assay: Antiproliferative activity against human MDA-MB-231 cells assessed as reduction in cell viability after 72 hrs by MTS-PMS assay; format: functional; conditions: MDA-MB-231, 72 h; outline: as §1
MOLT-4 = assay: Antiproliferative activity against human MOLT4 cells assessed as reduction in cell viability after 70 hrs by Quanti-blue assay; format: functional
Outline: (§2)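 Quanti-Blue viability kit. HuT-78 and Molt-4 cells were grown in RPMI-1640 and seeded at 10^5 cells/mL. Compounds were screened at 50 μM for 70 h, with detection reagent present for the final 2 h. Fluorescence was read at ex 530/em 590 nm. IC50 from dose-response came from linear regression. Three independent runs.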

HuT78 = assay: Antiproliferative activity against human HUT78 cells assessed as reduction in cell viability after 70 hrs by Quanti-blue assay; format: functional; outline: as §2
[2] = Antiproliferative activity against human PBMC assessed as reduction in cell viability after 70 hrs by Quanti-blue assay; format: cell-based
Outline: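 QB fluorescence viability assay; hPBMCs purified by density centrifugation from purchased human blood, stored frozen, resuspended in RPMI-1640 with 10% heat-inactivated FBS, HEPES, pyruvate, non-essential amino acids and BME; seeded at 10^6 cells/mL. Compounds at 50 μM, 70 h plus 2 h with detection reagent; λex 530/λem 590 nm. Three independent repeats.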

[3] = Immunomodulatory activity in human TALL-104 cells assessed as effect on degranulation by measuring augmentation of CD3-stimulated anti-LAMP fluorescence at 100 uM preincubated for 30 mins followed by anti-LAMP addition and incubated for 50 mins in the dark by flow cytometric analysis relative to control; format: functional
Histone deacetylase 1 = Histone deacetylase 1 (Homo sapiens, UniProt Q13547); assay: Inhibition of recombinant full length C-terminal FLAG-tagged/C-terminal His-tagged human HDAC1 using fluorogenic substrate by fluorescence assay
Outline: (§3)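 Outsourced HDAC isozyme panel run under proprietary protocols. Each compound was tested at 10 μM and 5 μM, using HDAC substrate 3 at 10 μM, with fluorescence read-out. […] IC50 range was bracketed from % inhibition at the two concentrations.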

Histone deacetylase 2 [4] = target: T1, Histone deacetylase 2; assay: Inhibition of recombinant full length C-terminal His-tagged human HDAC2 expressed in baculovirus expression system using fluorogenic substrate by fluorescence assay
[5] = target: Histone deacetylase 3/Nuclear receptor corepressor 2 (HDAC3/NCoR2) (Homo sapiens, UniProt O15379); assay: Inhibition of recombinant full length C-terminal His-tagged human HDAC3/GST-tagged human Ncor2 (395 to 489 residues) expressed in baculovirus expression system using fluorogenic substrate by fluorescence assay; outline: as §3
Histone deacetylase 4 = Histone deacetylase 4 (Homo sapiens, UniProt P56524); assay: Inhibition of recombinant C-terminal His-tagged/N-terminal GST-tagged human HDAC4 (627 to 1084 residues) expressed in baculovirus expression system using fluorogenic substrate by fluorescence assay
Outline: (§4)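 Outsourced HDAC isozyme panel run under proprietary protocols. Each compound was tested at 10 μM and 5 μM, using Class 2a HDAC substrate at 2 μM, with fluorescence read-out. […] IC50 range was bracketed from % inhibition at the two concentrations.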

Histone deacetylase 5 = Histone deacetylase 5 (Homo sapiens, UniProt Q9UQL6); assay: Inhibition of recombinant C-terminal His-tagged human HDAC5 catalytic domain (656 to 1122 residues) expressed in baculovirus expression system using fluorogenic substrate by fluorescence assay; outline: as §4
Histone deacetylase 7 = Histone deacetylase 7 (Homo sapiens, UniProt Q8WUI4); assay: Inhibition of recombinant N-terminal GST-tagged human HDAC7 (518 to end residues) expressed in baculovirus expression system using fluorogenic substrate by fluorescence assay; outline: as §4
Histone deacetylase 8 = Histone deacetylase 8 (Homo sapiens, UniProt Q9BY41); assay: Inhibition of recombinant full length C-terminal His-tagged human HDAC8 expressed in baculovirus expression system using fluorogenic substrate by fluorescence assay; outline: as §4
Histone deacetylase 9 = Histone deacetylase 9 (Homo sapiens, UniProt Q9UKV0); assay: Inhibition of recombinant C-terminal His-tagged human HDAC9 (604 to 1066 residues) expressed in baculovirus expression system using fluorogenic substrate by fluorescence assay; outline: as §4
[6] = target: Polyamine deacetylase HDAC10 (Homo sapiens, UniProt Q969S8); assay: Inhibition of recombinant N-terminal FLAG-tagged human HDAC10 (2 to 631 residues) expressed in baculovirus expression system using fluorogenic substrate by fluorescence assay; outline: as §3
Histone deacetylase 11 = Histone deacetylase 11 (Homo sapiens, UniProt Q96DB2); assay: Inhibition of full length recombinant human HDAC11 expressed in baculovirus expression system using fluorogenic substrate by fluorescence assay; outline: as §4
[7] = target: Protein deacetylase HDAC6 (Homo sapiens, UniProt Q9UBN7); assay: Inhibition of recombinant full length N-terminal GST-tagged human HDAC6 expressed in baculovirus expression system using fluorogenic substrate by fluorescence assay; outline: as §3
[8] = target: NAD-dependent protein deacetylase sirtuin-1 (Homo sapiens) (UniProt Q96EB6); assay: Inhibition of SIRT1 (unknown origin) at 10 uM
[9] = target: NAD-dependent protein deacetylase sirtuin-2 (Homo sapiens) (UniProt Q8IXJ6); assay: Inhibition of SIRT2 (unknown origin) at 10 uM
[10] = target: NAD-dependent protein deacetylase sirtuin-3, mitochondrial (Homo sapiens) (UniProt Q9NTG7); assay: Inhibition of SIRT3 (unknown origin) at 10 uM
[11] = target: DNA (cytosine-5)-methyltransferase 1 (Homo sapiens) (UniProt P26358); assay: Inhibition of DNMT1 (unknown origin) at 10 uM
[12] = target: T2, DNMT3A2/3L complex (Homo sapiens) (UniProt Q9Y6K1+Q9UJW3); assay: Inhibition of DNMT3A/3L (unknown origin) at 10 uM; format: protein-complex assay
[13] = target: T3, DNMT3B-DNMT3L complex (Homo sapiens) (UniProt Q9UBC3+Q9UJW3); assay: Inhibition of DNMT3B/3L (unknown origin) at 10 uM; format: protein-complex assay
[14] = target: NAD-dependent protein deacetylase sirtuin-1 (Homo sapiens) (UniProt Q96EB6); assay: Inhibition of SIRT1 (unknown origin) at 5 uM
[15] = target: NAD-dependent protein deacetylase sirtuin-2 (Homo sapiens) (UniProt Q8IXJ6); assay: Inhibition of SIRT2 (unknown origin) at 5 uM
[16] = target: NAD-dependent protein deacetylase sirtuin-3, mitochondrial (Homo sapiens) (UniProt Q9NTG7); assay: Inhibition of SIRT3 (unknown origin) at 5 uM
[17] = target: DNA (cytosine-5)-methyltransferase 1 (Homo sapiens) (UniProt P26358); assay: Inhibition of DNMT1 (unknown origin) at 5 uM
[18] = target: T2, DNMT3A2/3L complex (Homo sapiens); assay: Inhibition of DNMT3A/3L (unknown origin) at 5 uM; format: protein-complex assay
[19] = target: T3, DNMT3B-DNMT3L complex (Homo sapiens); assay: Inhibition of DNMT3B/3L (unknown origin) at 5 uM; format: protein-complex assay
[20] = target: NAD-dependent protein deacylase sirtuin-5, mitochondrial (Homo sapiens) (UniProt Q9NXA8); assay: Inhibition of SIRT5 (unknown origin) at 5 to 10 uM

T1 sequence (Q92769 whole entry): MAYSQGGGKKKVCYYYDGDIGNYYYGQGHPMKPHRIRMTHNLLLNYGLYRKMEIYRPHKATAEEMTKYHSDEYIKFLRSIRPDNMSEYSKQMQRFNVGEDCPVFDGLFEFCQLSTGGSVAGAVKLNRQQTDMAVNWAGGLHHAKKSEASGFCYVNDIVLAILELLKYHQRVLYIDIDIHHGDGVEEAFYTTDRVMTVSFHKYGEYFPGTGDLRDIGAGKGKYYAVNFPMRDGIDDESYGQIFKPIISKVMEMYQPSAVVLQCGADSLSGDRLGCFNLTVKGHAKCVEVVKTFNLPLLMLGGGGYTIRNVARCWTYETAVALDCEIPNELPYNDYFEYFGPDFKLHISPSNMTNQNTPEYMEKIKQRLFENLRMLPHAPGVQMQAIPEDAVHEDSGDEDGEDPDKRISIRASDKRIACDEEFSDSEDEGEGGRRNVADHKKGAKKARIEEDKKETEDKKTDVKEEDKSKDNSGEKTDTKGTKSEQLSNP
Sequence of NAD-dependent protein deacetylase sirtuin-3, mitochondrial (Homo sapiens) (Q9NTG7 whole entry): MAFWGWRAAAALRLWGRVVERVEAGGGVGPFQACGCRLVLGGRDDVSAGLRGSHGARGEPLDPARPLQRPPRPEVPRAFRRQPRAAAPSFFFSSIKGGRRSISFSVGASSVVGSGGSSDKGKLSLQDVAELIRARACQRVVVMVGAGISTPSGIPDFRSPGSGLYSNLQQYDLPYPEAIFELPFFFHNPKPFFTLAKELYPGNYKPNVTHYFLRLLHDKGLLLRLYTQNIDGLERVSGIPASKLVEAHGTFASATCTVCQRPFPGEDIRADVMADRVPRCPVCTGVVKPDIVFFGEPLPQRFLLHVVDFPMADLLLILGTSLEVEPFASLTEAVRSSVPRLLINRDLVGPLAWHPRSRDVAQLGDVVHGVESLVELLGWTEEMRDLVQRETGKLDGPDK
Sequence of NAD-dependent protein deacetylase sirtuin-2 (Homo sapiens) (Q8IXJ6 whole entry): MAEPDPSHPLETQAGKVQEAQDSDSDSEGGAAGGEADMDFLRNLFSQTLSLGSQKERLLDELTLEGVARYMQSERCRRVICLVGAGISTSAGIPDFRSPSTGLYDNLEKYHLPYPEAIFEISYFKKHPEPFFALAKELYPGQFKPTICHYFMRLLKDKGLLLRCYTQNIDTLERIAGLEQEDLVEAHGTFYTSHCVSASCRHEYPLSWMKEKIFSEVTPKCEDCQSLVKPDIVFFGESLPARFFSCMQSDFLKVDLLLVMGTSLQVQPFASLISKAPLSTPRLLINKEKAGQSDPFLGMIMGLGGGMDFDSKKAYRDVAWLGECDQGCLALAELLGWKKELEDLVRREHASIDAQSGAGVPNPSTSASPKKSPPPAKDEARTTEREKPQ
Sequence of DNA (cytosine-5)-methyltransferase 1 (Homo sapiens) (P26358 whole entry): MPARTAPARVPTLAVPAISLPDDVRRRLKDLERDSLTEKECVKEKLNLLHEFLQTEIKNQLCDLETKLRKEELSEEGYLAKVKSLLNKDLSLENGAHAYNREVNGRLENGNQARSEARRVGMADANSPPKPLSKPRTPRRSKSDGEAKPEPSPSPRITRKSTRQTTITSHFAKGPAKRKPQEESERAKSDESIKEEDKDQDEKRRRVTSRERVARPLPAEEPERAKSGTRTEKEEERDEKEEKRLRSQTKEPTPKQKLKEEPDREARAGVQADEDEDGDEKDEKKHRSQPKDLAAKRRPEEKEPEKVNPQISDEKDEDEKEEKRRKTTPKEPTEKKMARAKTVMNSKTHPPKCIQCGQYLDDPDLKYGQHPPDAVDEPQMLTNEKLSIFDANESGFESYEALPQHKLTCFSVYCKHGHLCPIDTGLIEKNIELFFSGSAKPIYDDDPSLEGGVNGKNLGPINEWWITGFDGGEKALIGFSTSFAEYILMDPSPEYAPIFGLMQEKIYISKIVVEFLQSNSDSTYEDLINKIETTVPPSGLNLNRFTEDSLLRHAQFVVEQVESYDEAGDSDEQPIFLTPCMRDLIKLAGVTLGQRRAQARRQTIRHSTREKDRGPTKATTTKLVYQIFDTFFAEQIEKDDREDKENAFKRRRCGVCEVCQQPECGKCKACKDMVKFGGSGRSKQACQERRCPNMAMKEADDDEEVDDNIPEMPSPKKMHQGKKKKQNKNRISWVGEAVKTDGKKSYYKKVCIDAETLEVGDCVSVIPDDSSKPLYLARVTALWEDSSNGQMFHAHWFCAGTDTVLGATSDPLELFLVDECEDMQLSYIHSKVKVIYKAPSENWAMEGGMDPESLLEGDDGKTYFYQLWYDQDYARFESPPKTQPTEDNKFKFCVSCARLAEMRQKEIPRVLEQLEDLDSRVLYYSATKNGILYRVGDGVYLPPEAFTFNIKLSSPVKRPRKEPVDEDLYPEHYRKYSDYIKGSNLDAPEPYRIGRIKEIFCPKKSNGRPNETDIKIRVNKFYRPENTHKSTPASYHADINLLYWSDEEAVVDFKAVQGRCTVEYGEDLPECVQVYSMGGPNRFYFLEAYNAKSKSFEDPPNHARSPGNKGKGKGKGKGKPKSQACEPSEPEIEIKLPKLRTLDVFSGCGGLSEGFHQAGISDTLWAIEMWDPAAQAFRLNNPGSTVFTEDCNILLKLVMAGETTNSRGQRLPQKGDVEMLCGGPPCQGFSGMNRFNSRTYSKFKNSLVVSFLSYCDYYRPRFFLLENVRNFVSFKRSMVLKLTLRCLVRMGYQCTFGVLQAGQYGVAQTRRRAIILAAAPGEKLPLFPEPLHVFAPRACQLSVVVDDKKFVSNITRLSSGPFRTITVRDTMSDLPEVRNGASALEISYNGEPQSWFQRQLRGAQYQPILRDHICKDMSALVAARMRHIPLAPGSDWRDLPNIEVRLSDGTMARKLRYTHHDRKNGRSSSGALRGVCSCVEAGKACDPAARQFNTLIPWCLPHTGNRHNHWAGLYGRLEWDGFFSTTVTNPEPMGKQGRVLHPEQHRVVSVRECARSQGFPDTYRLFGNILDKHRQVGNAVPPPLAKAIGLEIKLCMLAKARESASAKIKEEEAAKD
T3 sequence (Q9UJW3 whole entry, looked up, other chains not shown): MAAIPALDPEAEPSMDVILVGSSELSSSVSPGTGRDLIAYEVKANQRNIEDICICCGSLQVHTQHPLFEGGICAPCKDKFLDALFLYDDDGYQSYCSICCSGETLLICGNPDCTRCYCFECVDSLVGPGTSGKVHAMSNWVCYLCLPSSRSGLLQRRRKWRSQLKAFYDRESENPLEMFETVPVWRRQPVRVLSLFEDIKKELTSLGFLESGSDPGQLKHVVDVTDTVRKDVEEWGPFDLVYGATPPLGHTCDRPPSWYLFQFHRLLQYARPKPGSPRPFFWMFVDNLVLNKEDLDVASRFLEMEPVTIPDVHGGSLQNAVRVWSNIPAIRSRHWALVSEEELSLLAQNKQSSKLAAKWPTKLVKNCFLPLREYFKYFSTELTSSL
T2 sequence (Q9UJW3 whole entry, looked up): as the sequence (Q9UJW3 whole entry, looked up, other chains not shown) above
T2 sequence (Q9Y6K1 whole entry, looked up): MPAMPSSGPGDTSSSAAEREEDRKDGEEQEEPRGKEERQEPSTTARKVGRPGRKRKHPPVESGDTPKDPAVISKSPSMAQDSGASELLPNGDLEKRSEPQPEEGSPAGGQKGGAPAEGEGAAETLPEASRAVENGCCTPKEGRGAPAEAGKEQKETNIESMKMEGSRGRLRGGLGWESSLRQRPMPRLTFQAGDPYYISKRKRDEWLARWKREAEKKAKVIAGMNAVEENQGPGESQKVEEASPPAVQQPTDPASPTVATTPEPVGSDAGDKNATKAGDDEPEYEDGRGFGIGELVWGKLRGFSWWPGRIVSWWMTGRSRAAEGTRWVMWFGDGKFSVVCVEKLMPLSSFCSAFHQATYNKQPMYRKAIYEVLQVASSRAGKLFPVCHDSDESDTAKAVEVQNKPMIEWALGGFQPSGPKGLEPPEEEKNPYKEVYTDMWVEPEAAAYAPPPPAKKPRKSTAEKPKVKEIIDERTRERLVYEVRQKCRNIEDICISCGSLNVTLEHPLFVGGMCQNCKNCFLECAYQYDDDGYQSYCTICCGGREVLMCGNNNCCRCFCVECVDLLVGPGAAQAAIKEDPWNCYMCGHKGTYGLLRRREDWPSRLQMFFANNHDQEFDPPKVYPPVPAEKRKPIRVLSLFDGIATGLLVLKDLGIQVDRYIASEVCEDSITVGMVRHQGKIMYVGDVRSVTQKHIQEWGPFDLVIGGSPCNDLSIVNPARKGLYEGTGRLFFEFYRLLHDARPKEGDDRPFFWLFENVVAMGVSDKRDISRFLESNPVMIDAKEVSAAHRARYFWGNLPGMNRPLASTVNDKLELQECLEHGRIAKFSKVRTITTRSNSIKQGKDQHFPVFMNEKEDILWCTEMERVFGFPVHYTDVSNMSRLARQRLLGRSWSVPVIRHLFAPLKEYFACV
Sequence of NAD-dependent protein deacetylase sirtuin-1 (Homo sapiens) (Q96EB6 whole entry): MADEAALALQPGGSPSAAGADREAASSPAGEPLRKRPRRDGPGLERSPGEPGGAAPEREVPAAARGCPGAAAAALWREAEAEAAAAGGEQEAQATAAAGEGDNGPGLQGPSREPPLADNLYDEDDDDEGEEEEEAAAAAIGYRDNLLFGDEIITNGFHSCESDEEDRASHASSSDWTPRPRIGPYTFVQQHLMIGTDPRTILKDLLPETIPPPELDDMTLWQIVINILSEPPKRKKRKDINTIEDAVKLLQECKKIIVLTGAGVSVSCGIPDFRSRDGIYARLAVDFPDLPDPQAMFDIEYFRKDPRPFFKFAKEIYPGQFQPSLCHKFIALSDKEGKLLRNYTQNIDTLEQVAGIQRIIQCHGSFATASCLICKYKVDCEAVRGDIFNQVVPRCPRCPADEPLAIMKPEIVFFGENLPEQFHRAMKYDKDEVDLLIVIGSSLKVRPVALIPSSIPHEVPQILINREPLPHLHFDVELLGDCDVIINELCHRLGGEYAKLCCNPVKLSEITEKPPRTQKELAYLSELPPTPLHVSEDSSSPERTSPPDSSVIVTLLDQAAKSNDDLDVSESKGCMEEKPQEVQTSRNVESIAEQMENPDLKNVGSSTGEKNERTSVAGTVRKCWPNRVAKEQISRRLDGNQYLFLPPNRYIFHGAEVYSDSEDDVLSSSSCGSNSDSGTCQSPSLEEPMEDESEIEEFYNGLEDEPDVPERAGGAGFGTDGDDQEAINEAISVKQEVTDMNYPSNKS

## CCOC(=O)NCCCC(=O)OCCc1ccccc1
Histone deacetylase 2 [1]
  IC50: > 1 µM
HCT-116; Homo sapiens, HCT-116, 72 h
  GI50: > 50 µM
MCF7
  GI50: > 50 µM
MDA-MB-231
  GI50: > 50 µM
MOLT-4; Homo sapiens, MOLT-4, 70 h
  GI50: > 50 µM
HuT78; Homo sapiens, HuT78, 70 h
  GI50: > 50 µM
[2]
  GI50 at 70 h: > 50 µM
[3]
  Activity: 88%

## CCOC(=O)NCC(=O)NCCCCc1ccccc1
Histone deacetylase 2 [1]
  IC50: > 1 µM
HCT-116; Homo sapiens, HCT-116, 72 h
  GI50: > 50 µM
MCF7
  GI50: > 50 µM
MDA-MB-231
  GI50: > 50 µM
MOLT-4; Homo sapiens, MOLT-4, 70 h
  GI50: > 50 µM
HuT78; Homo sapiens, HuT78, 70 h
  GI50: > 50 µM
[2]
  GI50 at 70 h: > 50 µM
[3]
  Activity: 81%

## CCOC(=O)NCCCC(=O)NCCc1cccc(Cl)c1
Histone deacetylase 2 [1]
  IC50: > 1 µM
HCT-116; Homo sapiens, HCT-116, 72 h
  GI50: > 50 µM
MCF7
  GI50: > 50 µM
MDA-MB-231
  GI50: > 50 µM
MOLT-4; Homo sapiens, MOLT-4, 70 h
  GI50: > 50 µM
HuT78; Homo sapiens, HuT78, 70 h
  GI50: > 50 µM
[2]
  GI50 at 70 h: > 50 µM
[3]
  Activity: 75%

## CCCCOC(=O)NCCCC(=O)NCCc1ccccc1
Histone deacetylase 2 [1]
  IC50: > 1 µM
HCT-116; Homo sapiens, HCT-116, 72 h
  GI50: > 50 µM
MCF7
  GI50: > 50 µM
MDA-MB-231
  GI50: > 50 µM
MOLT-4; Homo sapiens, MOLT-4, 70 h
  GI50: > 50 µM
HuT78; Homo sapiens, HuT78, 70 h
  GI50: > 50 µM
[2]
  GI50 at 70 h: > 50 µM
[3]
  Activity: 101%

## CCOC(=O)NCCCC(=O)NCCc1ccc(Cl)cc1
Histone deacetylase 2 [1]
  IC50: > 1 µM
HCT-116; Homo sapiens, HCT-116, 72 h
  GI50: > 50 µM
MCF7
  GI50: > 50 µM
MDA-MB-231
  GI50: > 50 µM
MOLT-4; Homo sapiens, MOLT-4, 70 h
  GI50: > 50 µM
HuT78; Homo sapiens, HuT78, 70 h
  GI50: > 50 µM
[2]
  GI50 at 70 h: > 50 µM
[3]
  Activity: 85%

## CCCOC(=O)NCCCC(=O)NCCc1ccccc1
Histone deacetylase 2 [1]
  IC50: > 1 µM
HCT-116; Homo sapiens, HCT-116, 72 h
  GI50: > 50 µM
MCF7
  GI50: > 50 µM
MDA-MB-231
  GI50: > 50 µM
MOLT-4; Homo sapiens, MOLT-4, 70 h
  GI50: > 50 µM
HuT78; Homo sapiens, HuT78, 70 h
  GI50: > 50 µM
[2]
  GI50 at 70 h: > 50 µM
[3]
  Activity: 94%

## CCOC(=O)NCCCC(=O)NCCc1ccccc1
Histone deacetylase 1
  IC50: 5 to 10 µM
Histone deacetylase 2 [1]
  IC50: > 1 µM
HCT-116
  GI50: > 50 µM and 17.2 µM
MCF7
  GI50: > 50 µM
MDA-MB-231
  GI50: > 50 µM
MOLT-4
  GI50: > 50 µM and 7.8 µM
HuT78
  GI50: 36 µM
HuT78; Homo sapiens, HuT78, 70 h
  GI50: > 50 µM
[2]
  GI50 at 70 h: > 50 µM
Histone deacetylase 2 [4]
  IC50: 5 to 10 µM
[3]
  Activity: 77%
[5]
  IC50: 5 to 10 µM
Histone deacetylase 4
  IC50: 5 to 10 µM
Histone deacetylase 5
  IC50: 5 to 10 µM
Histone deacetylase 7
  IC50: 5 to 10 µM
Histone deacetylase 8
  IC50: 5 to 10 µM
Histone deacetylase 9
  IC50: 5 to 10 µM
[6]
  IC50: 5 to 10 µM
Histone deacetylase 11
  IC50: 5 to 10 µM
[7]
  IC50: 5 to 10 µM
[8]
  inhibition: inactive
[9]
  inhibition: inactive
[10]
  inhibition: inactive
[11]
  inhibition: inactive
[12]
  inhibition: inactive
[13]
  inhibition: inactive
[14]
  inhibition: inactive
[15]
  inhibition: inactive
[16]
  inhibition: inactive
[17]
  inhibition: inactive
[18]
  inhibition: inactive
[19]
  inhibition: inactive
[20]
  inhibition: inactive
